VIM-2 inh – inhibitors of Pseudomonas aeruginosa VIM-2 metallo-beta-lactamase | purified VIM-2, nitrocefin hydrolysis, epi-absorbance fluorescence | inhibition, % at 5.6 µM | actives 0.89% (n = 290,000) | AID 1527;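 active = inhibition above the mean of all tested compounds plus 3 SD, cutoff set per screening run, cut at about 7.5% in these data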;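 also: red hydrolysis product quenches plate fluorescence so inhibitors raise well fluorescence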
beta cell repl – induces beta-cell replication in MIN6 cells; MIN6 cells proliferation, ATPlite luminescence, 48 h; cells starved in 0.2% serum; 100% = growth in 10% serum; proliferation, % at 10 µM; actives 0.29% (n = 330,000);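 active = compounds whose signal lies at least 3.5 SD above the mean of all wells on their plate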
IMP-1 inh-1 – inhibitors of Pseudomonas aeruginosa IMP-1 metallo-beta-lactamase. purified IMP-1, nitrocefin hydrolysis, epi-absorbance fluorescence. inhibition, % at 5.6 µM. actives 0.45% (n = 290,000). AID 1556;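 active = inhibition above the mean plus 3 SD of all compounds in the same screening run, cut at about 4.5% in these data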
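Test system: recombinant IMP-1 enzyme, purified / Medium: HEPES buffer pH 7.1 with ZnSO4 and Brij 35 / Doses: single dose, 5.6 µM / Times: 25 °C, 15 min preincubation, 25 min reaction / Detection: Epi-absorbance via hydrolysed-nitrocefin quenching of white-plate fluorescence, 480/530 nm, EDTA stop / Evaluation: percent inhibition from optical density relative to buffer-blank wells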
PvdQ acylase – blocks Pseudomonas aeruginosa PvdQ acylase activity. purified PvdQ acylase, fluorescence plate reader. inhibition, % at 10 µM. AID 488965. actives 0.063% (n = 340,000); in the data active = inhibition above about 30%, passing the limit was not always enough
ATG4B inh – inhibitors of human ATG4B cysteine protease. actives 0.51% (n = 340,000). ATG4B cleavage of LC3-PLA2, NBD-HPC fluorescence, 1 h. inhibition, % at 8.33 µM; in the data active = inhibition above about 40%
Target sequence (Q9Y4P1 whole entry, looked up): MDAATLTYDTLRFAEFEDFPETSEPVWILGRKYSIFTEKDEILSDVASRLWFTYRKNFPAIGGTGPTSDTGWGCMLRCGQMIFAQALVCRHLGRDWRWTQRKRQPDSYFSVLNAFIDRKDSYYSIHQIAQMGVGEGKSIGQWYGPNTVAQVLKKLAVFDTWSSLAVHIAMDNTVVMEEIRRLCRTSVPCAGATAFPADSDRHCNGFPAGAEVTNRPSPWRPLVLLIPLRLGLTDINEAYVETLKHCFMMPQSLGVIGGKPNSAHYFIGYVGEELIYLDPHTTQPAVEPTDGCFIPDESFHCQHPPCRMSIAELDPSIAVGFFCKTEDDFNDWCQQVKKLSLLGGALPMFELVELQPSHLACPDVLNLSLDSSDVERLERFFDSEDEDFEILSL
HKDC1 inhibitor – inhibitors of human hexokinase HKDC1. AID 493160. Q2TB90. inhibition, % at 20 µM. actives 0.16% (n = 340,000). recombinant HKDC1, G6PDH/diaphorase resazurin coupled fluorescence;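 active = inhibition above about 35% when tested at 20 µM, limit read from the data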
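Assay system: recombinant HKDC1 hexokinase; detection: coupled resazurin fluorescence, excitation 525 nm, emission 613 nm; benchmarks: DMSO-plus-enzyme-mix negative control, buffer-substituted positive control; compound dosing: single 20 µM dose; schedule: 90 min at room temperature in dark; also added: glucose plus 1 mM ATP as hexokinase substrates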
IMP-1 inh-2 – blocks IMP-1 metallo-beta-lactamase in VIM-2 selectivity screen. shares compounds with VIM-2 inh. 1,300 tested, under 10 active. inhibition, % at 5.6 µM. AID 1856. purified IMP-1, nitrocefin hydrolysis, epi-absorbance fluorescence; call rule not given here
VIM-2 FRET inh – counter-screen for VIM-2 inhibitors: epi-absorbance artifacts via FRET. shares compounds with VIM-2 inh. purified VIM-2, CCF2 FRET substrate hydrolysis. inhibition, % at 5.6 µM. actives 23% (n = 1,300). AID 1857;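 active = inhibition above the mean of all tested compounds plus 3 SD, cut at about 19% in these data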
TEM-1 inh – TEM-1 inhibition, counter-screen for VIM-2 inhibitors | shares compounds with VIM-2 inh | actives 3% (n = 1,300) | AID 1866 | Purified TEM-1, nitrocefin hydrolysis, epi-absorbance fluorescence | inhibition, % at 5.6 µM;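 active = inhibition above that campaign's mean inhibition plus 3 SD, cut at about 0.46% in these data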
Target sequence (P62593 whole entry, looked up): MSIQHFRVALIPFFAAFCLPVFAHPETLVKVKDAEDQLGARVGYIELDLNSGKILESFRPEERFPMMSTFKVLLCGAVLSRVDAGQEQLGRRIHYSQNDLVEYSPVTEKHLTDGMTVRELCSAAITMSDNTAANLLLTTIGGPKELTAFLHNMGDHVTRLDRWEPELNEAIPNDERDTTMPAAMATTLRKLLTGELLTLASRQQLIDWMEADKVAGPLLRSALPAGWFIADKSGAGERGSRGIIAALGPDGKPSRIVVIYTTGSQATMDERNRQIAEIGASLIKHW
VIM-2 confirm 2 – confirmation of P. aeruginosa VIM-2 metallo-beta-lactamase inhibitors | shares compounds with VIM-2 inh | purified VIM-2, nitrocefin hydrolysis, epi-absorbance | inhibition, % at 5.6 µM | actives 96% (n = 1,300) | AID 2187;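 active = inhibition of the VIM-2 beta-lactamase enzyme above about 11% from the earlier first-round screen, limit read from the data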
Large screens that a line does not name were inactive (follow-up assays come after a bar, where shown). Rows were chosen to be rich in hits. Some 2% of all compounds tested hit in one or more screens of this group.

O=C(OCCc1cc2ccccc2c(=O)o1)N1CCOCC1	none (no result: VIM-2 inh, IMP-1 inh-1)
O=C(O)c1cccc2c1C(=O)c1ccccc1-2	VIM-2 inh 14 | IMP-1 inh-2 inactive | VIM-2 FRET inh 31 | TEM-1 inh inactive | VIM-2 confirm 2 17
O=C(CCC(=O)c1cccs1)NC(c1ccccc1)c1ccccc1	none
O=c1c2ccccc2nc2c3ccccc3c(NCCN3CCOCC3)nn12	VIM-2 inh 17.9 (no result: PvdQ acylase, ATG4B inh, HKDC1 inhibitor) | IMP-1 inh-2 inactive | VIM-2 FRET inh inactive | TEM-1 inh inactive | VIM-2 confirm 2 28.1
Nc1c(-c2ccccc2)c(CSc2nc3ccccc3[nH]2)nn1-c1ccc(Cl)cc1	none (no result: beta cell repl)
COc1ccc(OC)c(Nc2nc(-c3ccncc3)nc3ccccc23)c1	none
Cc1cccn2c(=O)c3cc(C(=O)NCCCN4CCCC4=O)n(C)c3nc12	VIM-2 inh 17 | IMP-1 inh-2 inactive | VIM-2 FRET inh inactive | TEM-1 inh 1.2 | VIM-2 confirm 2 26
O=C(Nc1ccc2c(c1)OCO2)c1cc2nc(C3CC3)cc(C(F)(F)F)n2n1	none (no result: beta cell repl)
Cn1cc(Cl)c(-c2n[nH]c(=S)n2-c2ccccc2)n1	VIM-2 inh 14 | IMP-1 inh-2 inactive | VIM-2 FRET inh 42 | TEM-1 inh inactive | VIM-2 confirm 2 25
O=c1cc(-c2ccncc2)oc2c1ccc1ccccc12	VIM-2 inh 17 | IMP-1 inh-2 inactive | VIM-2 FRET inh inactive | TEM-1 inh inactive | VIM-2 confirm 2 23
Cc1cc(C(=O)OCC(=O)NC(=O)c2cccn2C)c2ccccc2n1	VIM-2 inh 12.2 | IMP-1 inh-2 inactive | VIM-2 FRET inh 46.0 | TEM-1 inh inactive | VIM-2 confirm 2 32.6
COc1ccccc1C(=O)Nc1ccc2c(C)cc(=O)oc2c1	none
COc1cc(CNCc2ccccn2)ccc1OCc1cccc(Cl)c1	VIM-2 inh 12 | IMP-1 inh-2 inactive | VIM-2 FRET inh inactive | TEM-1 inh inactive | VIM-2 confirm 2 29
Cc1cccc(NC(=O)COC(=O)CCc2c[nH]c3ccccc23)c1	none (no result: VIM-2 inh, IMP-1 inh-1)
CC(=O)N/N=C/c1cc(C)n(-c2ccc(Br)cc2)c1C	none
COc1cc(OC)c(NC(=O)/C=C/C(=O)O)cc1Cl	none
CCC(CC)c1nnc(NC(=O)c2ccc(N3CCCC3=O)cc2)s1	none
c1ccc(-c2nc(NCCCn3ccnc3)c3oc4ccccc4c3n2)cc1	VIM-2 inh 19 | IMP-1 inh-2 inactive | VIM-2 FRET inh inactive | TEM-1 inh inactive | VIM-2 confirm 2 35
CCOc1ccc(-c2nnc(-c3ccncc3)o2)cc1OCC	VIM-2 inh 23.8 | IMP-1 inh-2 inactive | VIM-2 FRET inh inactive | TEM-1 inh inactive | VIM-2 confirm 2 31.2
O=c1oc2c3c4c(cc2c2c1CCC2)OCCN4CCC3	VIM-2 inh 14 | IMP-1 inh-2 inactive | VIM-2 FRET inh inactive | TEM-1 inh inactive | VIM-2 confirm 2 37
COC(=O)CN(C#N)c1nc(NCc2ccccc2)nc(OC)n1	none
CCOC(=O)N1CCN(S(=O)(=O)c2ccc(C(=O)Nc3sc4c(c3C(=O)OC)CCN(C)C4)cc2)CC1	VIM-2 inh 76.8 | IMP-1 inh-2 inactive | VIM-2 FRET inh inactive | TEM-1 inh inactive | VIM-2 confirm 2 82.0
CC(=O)c1ccc(NC(=O)CSc2ccc(-c3ccc(-n4cccn4)cc3)nn2)cc1	none (no result: VIM-2 inh, IMP-1 inh-1)
CCCCCCn1c(-c2cccs2)n[nH]c1=S	VIM-2 inh 72 | IMP-1 inh-2 inactive | VIM-2 FRET inh 83 | TEM-1 inh inactive | VIM-2 confirm 2 76
Cc1ccc(-n2c3c(c(=O)[nH]c2=O)C(C(F)(F)F)(C(F)(F)F)NC(=O)N3)cc1	none
COCC(C)NC(=O)c1cc2cccc([N+](=O)[O-])c2[nH]1 (stereo not drawn)	VIM-2 inh 21 | IMP-1 inh-2 inactive | VIM-2 FRET inh 39 | TEM-1 inh inactive | VIM-2 confirm 2 23
C[C@@H]1NC(=O)c2cc([N+](=O)[O-])cc(I)c2OCC[C@@H](C(N)=O)NC(=O)[C@H](CCCCN)NC1=O	none
COc1ccccc1C(=O)Nc1nnc(SCC(=O)NCC2CCCO2)s1 (stereo not drawn)	VIM-2 inh 15 | IMP-1 inh-2 inactive | VIM-2 FRET inh 33 | TEM-1 inh inactive | VIM-2 confirm 2 21
O=Nc1c(O)[nH]c2ccc(Cl)cc12	none
O=C(CNC(=O)c1ccco1)NCc1ccc2c(c1)OCO2	none (no result: VIM-2 inh, IMP-1 inh-1)
CCN1CCN(C(=O)c2cc3c(=O)n(C)c4ccccc4c3n2C)CC1	VIM-2 inh 17 | IMP-1 inh-2 inactive | VIM-2 FRET inh inactive | TEM-1 inh inactive | VIM-2 confirm 2 22
Cc1ccc(S(=O)(=O)Nc2ccccc2C(=O)N2CCCCCC2)cc1	none
COc1ccc(/C=C2/SC(=S)N(CCCC(=O)N3CCN(C)CC3)C2=O)cc1	VIM-2 inh 17 | IMP-1 inh-2 inactive | VIM-2 FRET inh inactive | TEM-1 inh inactive | VIM-2 confirm 2 31
CCc1c(C)nc2ncnn2c1NCCc1ccc(OC)c(OC)c1	VIM-2 inh 34 | IMP-1 inh-2 inactive | VIM-2 FRET inh inactive | TEM-1 inh inactive | VIM-2 confirm 2 55
CCCc1cc(=O)oc2cc(OC(C)C(=O)NCCCn3ccnc3)ccc12 (stereo not drawn)	none
CCOC(=O)c1cnc2ccc(OC)cc2c1Nc1ccc(N2CCN(C)CC2)cc1	VIM-2 inh 76.4 | IMP-1 inh-2 inactive | VIM-2 FRET inh inactive | TEM-1 inh inactive | VIM-2 confirm 2 84.7
CNC[C@H](CC1CCCCC1)NC[C@H](CO)NCC1(c2ccccc2)CC1	none
Cc1ccc(OCc2ccc(C(=O)NN)o2)c([N+](=O)[O-])c1	none
CCNC(=O)c1c(NC(=O)c2cc(-c3cc(C)ccc3O)n[nH]2)sc2c1CCCC2	none
CC(Oc1ccc2c(-c3ccccc3)cc(=O)oc2c1)C(=O)NCCCn1ccnc1 (stereo not drawn)	none
COc1ccccc1CN(Cc1nc2ccccc2c(=O)[nH]1)S(=O)(=O)c1ccc(C)cc1	none
COC(=O)c1ccccc1NC(=O)c1ccccc1N(C)S(C)(=O)=O	none
